From PubChem BioAssay
In the library only some 5.9% were active in any assay of this set; here they are far more common.
Pf Dd2 inh = inhibitors of Plasmodium falciparum Dd2 growth. P. falciparum Dd2 growth, SYBR Green, 72 h; hits give low values. activity change, % at 10 µM. actives 2.3% (n = 94,000). AID 1159554; in the data active means activity change below about -80%; inconclusive means no clear call, values can overlap the other calls
T cruzi growth-1 = inhibitors of T. cruzi proliferation; T. cruzi beta-gal in NIH3T3, GalScreen luminescence, 90 h; inhibition, % at 8.34 µM; actives 5.9% (n = 77,000); AID 624255;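 active means mean inhibition above about 93%, with at least 55% of replicates each passing it, limit read from the data, passing the limit was not always enough; inconclusive means only one of those two conditions holds; inactive means neither condition holds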
IDH1 R132H inh = IDH1 R132H (human) inhibition | O75874 | IDH1 R132H reductase, diaphorase/resazurin fluorescence, 60 min | inhibition, % at 10 µM | actives 0.18% (n = 70,000) | AID 624101; in the data active means inhibition above about 34%; inconclusive means no clear call, values can overlap the other calls; inactive means below about 11%
Target sequence (O75874 whole entry R132H): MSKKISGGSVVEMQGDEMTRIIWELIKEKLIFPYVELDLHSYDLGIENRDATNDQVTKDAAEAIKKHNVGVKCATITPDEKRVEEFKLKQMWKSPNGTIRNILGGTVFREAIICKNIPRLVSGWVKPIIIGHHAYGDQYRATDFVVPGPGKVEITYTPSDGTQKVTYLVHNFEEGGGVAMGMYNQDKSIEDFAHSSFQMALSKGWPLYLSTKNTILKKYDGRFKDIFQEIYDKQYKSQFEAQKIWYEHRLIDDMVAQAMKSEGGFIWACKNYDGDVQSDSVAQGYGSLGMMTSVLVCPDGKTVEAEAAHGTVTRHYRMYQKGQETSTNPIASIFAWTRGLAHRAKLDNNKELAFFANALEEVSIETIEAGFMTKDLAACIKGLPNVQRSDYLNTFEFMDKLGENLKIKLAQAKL
KDM4C inh = KDM4C (human) demethylase inhibition; inhibition, % at 12.5 µM; actives 0.15% (n = 96,000); Q9H3R0; GST-KDM4C 2-372, H3K9me3 peptide, LANCE TR-FRET;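 active means mean replicate inhibition above about 25%, with at least 55% of replicates also reaching it, limit read from the data, passing the limit was not always enough; inconclusive means only one of those two conditions met; inactive means neither condition met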
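Test system – GST-tagged GASC-1 (JMJD2C) catalytic fragment, aa 2-372 · Medium – HEPES buffer, pH 7.5, plus ascorbate · Reagent – H3K9me3 peptide with Fe(II)/2OG · Compound – one test concentration per compound · Timing – 30 min reaction, 60 min detection, RT · Technique – TR-FRET with Eu antibody and ULight streptavidin, EDTA stop · Read-out basis – inhibition from TR-FRET ratio decrease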
T cruzi growth-2 = Trypanosoma cruzi proliferation inhibition; actives 72% (n = 5,600); AID 651739; inhibition, % at 8.35 µM; T. cruzi beta-gal in NIH3T3, GalScreen luminescence, 90 h; shares compounds with T cruzi growth-1;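 active means mean replicate inhibition above about 95% and at least 55% of replicates individually reaching it, limit read from the data; inconclusive means only one of the two criteria is met; inactive means neither criterion is met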
T cruzi growth-3 = Trypanosoma cruzi proliferation inhibition | shares compounds with T cruzi growth-1 | T. cruzi beta-gal in NIH3T3, GalScreen luminescence, 90 h | AID 651740 | inhibition, % at 2.09 µM | actives 21% (n = 5,600);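 active means mean inhibition above about 95%, with at least 55% of replicates also reaching it, limit read from the data; inconclusive means meets just one of the two conditions; inactive means meets neither condition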
3T3 cytotox = NIH/3T3 (mouse) viability loss; shares compounds with T cruzi growth-1; NIH/3T3 viability, CellTiter-Glo ATP luminescence, 90 h; cytotoxicity (signal decrease), % at 8.35 µM; actives 14% (n = 5,600);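 active means mean signal decrease across replicates above about 35% based on untreated-well scatter, with enough replicates individually passing, limit read from the data; inconclusive means no rule stated though some were filed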
3T3 cytotox 2 = kills mouse NIH/3T3 fibroblasts. inhibition, % at 24.9 µM. shares compounds with T cruzi growth-1. NIH/3T3 viability, CellTiter-Glo ATP luminescence, 90 h. actives 56% (n = 5,600);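 active means mean loss of cell viability signal at or above a set limit, and enough replicates individually reaching it; inconclusive means meets only the mean limit or only the replicate share; inactive means meets neither condition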
Hits are given with their value; . = inactive; ? = inconclusive; / = not tested or not shown; ! = a repeat was not active.

SMILES	Pf Dd2 inh	T cruzi growth-1	IDH1 R132H inh	KDM4C inh	T cruzi growth-2	T cruzi growth-3	3T3 cytotox	3T3 cytotox 2
COc1cc(NC(=O)CN(C)S(=O)(=O)c2ccc(C)cc2)c(OC)cc1Cl	/	/	.	/	/	/	/	/
Cc1ccc(S(=O)(=O)Nc2ccc3c(c2)C(=O)N([C@H](C)CO)C[C@@H](C)[C@H](CN(C)S(=O)(=O)c2ccc(C)cc2)OCCCC[C@H](C)O3)cc1	.	.	/	.	/	/	/	/
C[C@@H]1CN([C@H](C)CO)S(=O)(=O)c2ccc(C#Cc3ccccn3)cc2O[C@H]1CN(C)Cc1ccccc1	.	105.8	.	.	103.9	.	.	98.5
CC(=O)N(C)C[C@@H]1Oc2cc(C#CC3CCCC3)ccc2S(=O)(=O)N([C@@H](C)CO)C[C@@H]1C	.	.	/	.	/	/	/	/
O=S(=O)(c1cccc(F)c1)N1CC[C@@H]2[C@@H](CO)Nc3ccc(C#Cc4ccccc4F)cc3[C@@H]21	.	?	/	.	104	112	.	.
C[C@@H]1CN([C@@H](C)CO)C(=O)c2cc(NC(=O)Nc3ccc4c(c3)OCO4)ccc2O[C@@H](C)CCCCO[C@@H]1CN(C)Cc1ccc2c(c1)OCO2	?	/	.	.	/	/	/	/
C[C@@H]1CN([C@@H](C)CO)C(=O)Cc2cc(NC(=O)c3ccncc3)ccc2O[C@@H]1CN(C)Cc1ccc(Oc2ccccc2)cc1	.	.	/	.	/	/	/	/
CC1(CC(=O)O)CCC2(O1)C(CO)=CCC1C(C)(C)C(O)CCC12C (configuration not stated)	/	/	.	/	/	/	/	/
Cc1ccc(-c2ccc3c(c2)O[C@@H](CN(C)Cc2ccncc2)[C@H](C)CN([C@@H](C)CO)S3(=O)=O)cc1	-89	123	.	.	98	.	65	100
CC1(C)Cc2c(sc3c2c(=O)n(-c2cccc(Cl)c2)c2nnc(SCC(=O)Nc4cccc(Cl)c4)n32)CO1	/	/	.	/	/	/	/	/
C[C@@H]1CN([C@@H](C)CO)S(=O)(=O)c2ccc(C#Cc3ccccc3F)cc2O[C@@H]1CN(C)C(=O)Cc1cccnc1	.	?	.	.	102	.	.	70
C[C@H]1CN([C@@H](C)CO)C(=O)c2cccc(NC(=O)Nc3ccccc3)c2O[C@@H]1CN(C)Cc1ccc(C(=O)Nc2ccccc2N)cc1	-87.7	99.7	/	.	101.4	98.5	?	79.9
c1ccc2c(c1)n(CCN1CCOCC1)c1nc(C34CC5CC(CC(C5)C3)C4)cn21	/	/	.	/	/	/	/	/
C[C@H]1CN([C@@H](C)CO)C(=O)c2c(c3ccccc3n2C)-c2ccccc2CO[C@H]1CN(C)Cc1ccccc1C(F)(F)F	.	/	/	.	/	/	/	/
C/C=C/c1ccc2c(c1)O[C@@H](CN(C)Cc1ccccc1F)[C@H](C)CN([C@@H](C)CO)S2(=O)=O	.	116	.	.	96	.	57	105
O=C(Nc1cccc(F)c1)N1CCCCN2[C@H](C1)[C@@H](c1ccc(-c3ccncc3)cc1)[C@@H]2CO	.	110.6	/	.	110.8	.	.	.
C[C@H](CO)N1C[C@H](C)[C@@H](CN(C)C(=O)Cc2ccccc2)Oc2ncc(C#Cc3ccccc3F)cc2C1=O	.	96.0	.	.	108.4	.	.	94.1
COC(=O)C[C@@H]1CC[C@@H]2[C@H](COc3ccc(NS(=O)(=O)c4ccc(C)cc4)cc3C(=O)N2C)O1	.	107.5	/	.	100.5	.	.	.
C[C@H](CO)N1C[C@H](C)[C@@H](CN(C)S(=O)(=O)c2ccccc2)Oc2c(NC(=O)Nc3cccc4ccccc34)cccc2C1=O	.	.	/	.	/	/	/	/
Cc1c(Br)c(C(F)(F)F)nn1CC(=O)Nc1cc(Oc2cccnc2)cc([N+](=O)[O-])c1	/	/	.	/	/	/	/	/
COc1ccc(OCc2nnc3n2N=C(c2ccc(OC)c(OC)c2)C(c2ccccc2)S3)cc1 (configuration not stated)	/	/	.	/	/	/	/	/
C[C@H](CO)N1C[C@H](C)[C@H](CN(C)Cc2ccc(Oc3ccccc3)cc2)Oc2ccc(NC(=O)Cc3ccccc3)cc2C1=O	.	?	.	.	.	.	.	102
CNC[C@H]1OCCCC[C@H](C)Oc2ccc(NS(C)(=O)=O)cc2C(=O)N([C@@H](C)CO)C[C@@H]1C	.	101	.	.	.	.	.	.
Cc1ccc(-c2ccc3c(c2)O[C@@H](CN(C)C(=O)Nc2ccc(F)cc2)[C@@H](C)CN([C@@H](C)CO)S3(=O)=O)cc1	.	121	.	.	97	.	53	81
Cn1cnc(S(=O)(=O)N2CCCCN3[C@H](CO)[C@H](c4ccc(-c5ccccc5)cc4)[C@H]3C2)c1	.	?	/	.	.	.	.	30
SMILES	Pf Dd2 inh	T cruzi growth-1	IDH1 R132H inh	KDM4C inh	T cruzi growth-2	T cruzi growth-3	3T3 cytotox	3T3 cytotox 2
O=C(COc1cccc(NC(=O)c2ccc([N+](=O)[O-])cc2)c1)c1ccc(F)cc1	/	/	.	/	/	/	/	/
C[C@H]1CCCCO[C@@H](CN(C)C(=O)Nc2ccc(C(F)(F)F)cc2)[C@@H](C)CN([C@@H](C)CO)C(=O)c2cc(NC(=O)c3ccccc3)ccc2O1	-84	102	/	.	108	113	.	.
C[C@H](CO)N1C[C@H](C)[C@H](CN(C)C(=O)c2cccc(F)c2)Oc2ncc(/C=C/c3ccccc3)cc2C1=O	.	107	.	.	107	.	.	67
C/C=C/c1cnc2c(c1)C(=O)N([C@H](C)CO)C[C@H](C)[C@@H](CN(C)Cc1ccc3c(c1)OCO3)O2	.	/	.	.	/	/	/	/
COc1ccc(NC(=O)CNC(=O)c2ccccc2)cc1Cl	/	/	.	/	/	/	/	/
C[C@H](CO)N1C[C@H](C)[C@@H](CN(C)Cc2ccc3c(c2)OCO3)Oc2c(NC(=O)c3ccncc3)cccc2C1=O	.	99	.	.	104	.	.	35
CCNC(=O)[C@@H]1[C@@H](CO)[C@@H]2Cn3c(ccc(C4=CCCC4)c3=O)[C@@H]2N1C(=O)CC1CC1	.	?	/	.	.	.	.	.
Cc1cccc(-c2ccc([C@@H]3[C@H]4CN(CCC(F)(F)F)CCCCN4[C@H]3CO)cc2)c1	.	99.2	/	.	103.3	.	41.3	105.4
COc1cccc(NC(=O)N(C)C[C@H]2Oc3cc(-c4ccccc4F)ccc3S(=O)(=O)N([C@H](C)CO)C[C@@H]2C)c1	.	?	.	.	98	.	.	?
Cn1c(SCC(=O)Nc2cc(C(F)(F)F)ccc2Cl)nnc1-c1ccc(Br)cc1	/	/	.	/	/	/	/	/
N#Cc1c(NC(=O)CSc2nnc3c(n2)[nH]c2ccccc23)sc2c1CCCC2	/	/	.	/	/	/	/	/
